pIC50, pKi: −log10 of the molar value. Structures can show the parent of a compound that is named as a salt.
Columns and labels:
[1] = molecular target: T1, Sodium-dependent dopamine transporter (Rattus norvegicus, UniProt P23977); experiment: Displacement of [3H]WIN-35428 from DAT in Sprague-Dawley rat striatum
[2] = molecular target: Norepinephrine transporter (Rattus norvegicus) (UniProt Q9WTR4); experiment: Displacement of [3H]nisoxetine from NET in Sprague-Dawley rat cortical tissue at 5 uM
Norepinephrine transporter (Rattus norvegicus), sequence (Q9WTR4 as listed by the source): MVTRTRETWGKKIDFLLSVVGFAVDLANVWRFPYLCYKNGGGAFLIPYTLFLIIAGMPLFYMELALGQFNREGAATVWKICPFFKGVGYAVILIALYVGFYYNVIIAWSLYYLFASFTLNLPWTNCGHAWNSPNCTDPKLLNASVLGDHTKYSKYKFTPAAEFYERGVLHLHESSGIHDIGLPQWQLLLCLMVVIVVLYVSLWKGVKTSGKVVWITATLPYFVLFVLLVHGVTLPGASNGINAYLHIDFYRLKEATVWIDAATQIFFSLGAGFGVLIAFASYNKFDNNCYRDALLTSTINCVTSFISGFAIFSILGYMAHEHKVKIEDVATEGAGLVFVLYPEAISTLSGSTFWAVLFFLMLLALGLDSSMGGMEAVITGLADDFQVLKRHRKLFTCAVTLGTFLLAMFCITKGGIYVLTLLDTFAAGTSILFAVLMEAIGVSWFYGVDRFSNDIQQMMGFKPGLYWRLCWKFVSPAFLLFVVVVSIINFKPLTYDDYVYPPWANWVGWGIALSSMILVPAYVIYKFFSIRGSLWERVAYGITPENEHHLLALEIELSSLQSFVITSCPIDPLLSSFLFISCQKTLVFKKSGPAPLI

[3] = molecular target: Sodium-dependent serotonin transporter (Rattus norvegicus) (UniProt P31652); experiment: Displacement of [3H]citalopram from 5HTT in Sprague-Dawley rat cerebrum at 10 uM
Sodium-dependent serotonin transporter (Rattus norvegicus), sequence (P31652 whole entry): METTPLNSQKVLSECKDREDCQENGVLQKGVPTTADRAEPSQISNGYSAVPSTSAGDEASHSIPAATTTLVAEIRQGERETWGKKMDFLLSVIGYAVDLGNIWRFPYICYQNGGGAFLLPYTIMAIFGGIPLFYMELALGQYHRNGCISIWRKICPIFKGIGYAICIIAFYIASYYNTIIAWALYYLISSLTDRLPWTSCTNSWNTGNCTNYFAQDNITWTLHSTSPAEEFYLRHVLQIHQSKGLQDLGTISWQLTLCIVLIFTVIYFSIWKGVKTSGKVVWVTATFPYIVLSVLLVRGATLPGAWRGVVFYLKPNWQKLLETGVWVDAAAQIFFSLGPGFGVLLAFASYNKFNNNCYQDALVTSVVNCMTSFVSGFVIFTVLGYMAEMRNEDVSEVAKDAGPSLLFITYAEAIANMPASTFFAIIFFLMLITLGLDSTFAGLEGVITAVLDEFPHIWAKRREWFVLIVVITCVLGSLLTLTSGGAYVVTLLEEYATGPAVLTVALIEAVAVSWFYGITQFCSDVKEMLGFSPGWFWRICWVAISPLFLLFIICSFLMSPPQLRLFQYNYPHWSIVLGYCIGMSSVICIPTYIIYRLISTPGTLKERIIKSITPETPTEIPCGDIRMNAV

[4] = molecular target: T1, Sodium-dependent dopamine transporter; experiment: Inhibition of [3H]DA uptake at DAT in Sprague-Dawley rat striatum
Method in brief: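 Uptake of [3H]dopamine into the S1 fraction of rat striatal homogenate; IC50 from curves fit by nonlinear regression.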

[5] = molecular target: Monoamine transporters; serotonin & dopamine (Rattus norvegicus) (UniProt P31652+P23977); experiment: Selectivity for rat DAT over rat 5HTT; assay type: protein assay
Monoamine transporters; serotonin & dopamine (Rattus norvegicus), sequence (P23977 whole entry, looked up): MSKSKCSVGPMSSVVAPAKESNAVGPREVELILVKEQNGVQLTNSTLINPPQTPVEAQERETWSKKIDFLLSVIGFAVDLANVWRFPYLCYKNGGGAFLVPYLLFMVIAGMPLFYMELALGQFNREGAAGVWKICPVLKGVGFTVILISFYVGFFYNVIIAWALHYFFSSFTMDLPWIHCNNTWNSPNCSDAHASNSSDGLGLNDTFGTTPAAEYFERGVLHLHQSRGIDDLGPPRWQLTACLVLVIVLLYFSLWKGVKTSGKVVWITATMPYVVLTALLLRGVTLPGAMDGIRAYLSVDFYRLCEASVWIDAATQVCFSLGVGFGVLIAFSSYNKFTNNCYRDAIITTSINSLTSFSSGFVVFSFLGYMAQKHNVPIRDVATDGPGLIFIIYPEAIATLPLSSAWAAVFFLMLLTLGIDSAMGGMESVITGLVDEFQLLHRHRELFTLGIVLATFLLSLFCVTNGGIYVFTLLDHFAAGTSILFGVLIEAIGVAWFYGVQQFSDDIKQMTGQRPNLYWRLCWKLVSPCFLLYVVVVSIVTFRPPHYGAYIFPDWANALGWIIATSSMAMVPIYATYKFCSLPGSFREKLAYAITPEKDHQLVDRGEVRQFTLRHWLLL
Monoamine transporters; serotonin & dopamine (Rattus norvegicus), sequence (P31652 whole entry, looked up): as the sequence (P31652 whole entry) above

[6] = molecular target: Monoamine transporters; Norepininephrine & dopamine (Rattus norvegicus) (UniProt P23977+Q9WTR4); experiment: Selectivity for rat DAT over rat NET; assay type: protein assay
[7] = molecular target: Norepinephrine transporter (Rattus norvegicus, UniProt Q9WTR4); experiment: Displacement of [3H]nisoxetine from NET in Sprague-Dawley rat cortical tissue
Norepinephrine transporter, sequence (Q9WTR4 whole entry): as the sequence (Q9WTR4 as listed by the source) above

[8] = molecular target: Sodium-dependent serotonin transporter (Rattus norvegicus, UniProt P31652); experiment: Displacement of [3H]citalopram from 5HTT in Sprague-Dawley rat cerebrum
Sodium-dependent serotonin transporter, sequence (P31652 whole entry): as the sequence (P31652 whole entry) above
Method in brief: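 Rat cortical P2 fraction in 25 mM sodium phosphate, pH 7.7 at 0 °C; 2 nM [3H]citalopram, 3 h at 0 °C; filtration. Nonspecific binding with 1 µM clomipramine. Compounds in water, dilute DMSO or methanol (≤0.3% solvent). Data corrected for filter binding; IC50 by nonlinear regression, Ki by Cheng-Prusoff.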

[9] = molecular target: Monoamine transporters; Norepinephrine & serotonin (Rattus norvegicus) (UniProt P31652+Q9WTR4); experiment: Selectivity for rat NET over rat 5HTT; assay type: protein assay
[10] = molecular target: Norepinephrine transporter (Rattus norvegicus) (UniProt Q9WTR4); experiment: Displacement of [3H]nisoxetine from NET in Sprague-Dawley rat cortical tissue at 10 uM

T1 sequence (P23977 whole entry): as the sequence (P23977 whole entry, looked up) above

| Structure (SMILES) | pKi [1] | inhibition [2] [%] | inhibition [3] [%] | pIC50 [4] | Selectivity ratio [5] | Selectivity ratio [6] | pKi [7] | pKi [8] | Selectivity ratio [9] | inhibition [10] [%] |
| --- | --- | --- | --- | --- | --- | --- | --- | --- | --- | --- |
| CCN1CCCC[C@@H]1[C@H](C)c1ccccc1 (relative stereo) | 5.12 | 8.3 | 11 | 5.10 | > 1.3 | > 0.66 |  |  |  |  |
| COC(=O)[C@H](c1ccccc1Cl)[C@H]1CCCCN1 | 5.76 |  | 22.2 | 5.58 | > 5.7 |  |  |  |  |  |
| O[C@H]1CCN2CCCC[C@@H]2[C@H]1c1ccc(Cl)c(Cl)c1 | 8.61 |  |  |  | 68 | 11 | 7.55 | 6.77 | 6 |  |
| CC[C@@]1(O)CCN2CCCC[C@@H]2[C@H]1c1ccccc1 | 6.76 |  | 19 |  | > 57 | 8.69 | 5.82 |  | > 6.6 |  |
| c1ccc([C@H]2CCCN3CCCC[C@H]23)cc1 (relative stereo) | 7.12 |  |  | 6.61 | 67 | 1.8 | 6.86 | 5.29 | 37 |  |
| CC[C@H]1CCN2CCCC[C@@H]2[C@H]1c1ccc(Cl)c(Cl)c1 | 8.39 |  |  |  | 48 | 24 | 7.01 | 6.70 | 2 |  |
| CO[C@H]1CCN2CCCC[C@@H]2[C@H]1c1ccccc1 | 7.97 |  | 73 | 7.21 | 190 | 5.9 | 7.20 | 5.68 | 32 |  |
| O[C@@H]1CCN2CCCC[C@@H]2[C@H]1c1ccccc1 | 5.20 | 23.7 | 1 | 4.97 | > 1.6 | > 0.8 |  |  |  |  |
| C[C@H]1C[C@H](c2ccccc2)[C@H]2CCCCN2C1 | 6.75 |  |  | 6.43 | 2.4 | 3.9 | 6.16 | 6.37 | 0.62 |  |
| CC[C@@H]1CCN2CCCC[C@@H]2[C@H]1c1ccc(Cl)c(Cl)c1 | 8.46 |  |  |  | 83 | 30 | 6.99 | 6.54 | 2.8 |  |
| OC[C@H](c1ccc(Cl)c(Cl)c1)[C@H]1CCCCN1 (relative stereo) | 8.41 |  | 94.6 | 7.65 | 71 |  |  | 6.56 |  |  |
| COC(=O)[C@H](c1ccc(Cl)c(Cl)c1)[C@H]1CCCCN1 | 8.32 |  |  | 8.15 | 140 |  |  | 6.18 |  |  |
| c1ccc(CC2CCCCN2)cc1 (stereo not given) | 5.20 |  | 22 | 5.06 | > 1.6 |  |  |  |  | 36 |
| COC(=O)[C@@H](c1ccc(Cl)c(Cl)c1)[C@H]1CCCCN1 (relative stereo) | 6.44 |  |  | 6.50 | 7.1 |  |  | 5.59 |  |  |
| CO[C@@H]1CCN2CCCC[C@@H]2[C@H]1c1ccccc1 | 6.24 | 64 | 14 | 5.73 | > 18 | 3.6 | 5.69 |  | > 4.9 |  |
| CCN1CCCC[C@@H]1[C@H](CO)c1ccccc1 (relative stereo) | 5.68 |  | 16.2 | 4.98 | > 4.8 |  |  |  |  |  |

| Structure (SMILES) | pKi [1] | inhibition [2] [%] | inhibition [3] [%] | pIC50 [4] | Selectivity ratio [5] | Selectivity ratio [6] | pKi [7] | pKi [8] | Selectivity ratio [9] | inhibition [10] [%] |
| --- | --- | --- | --- | --- | --- | --- | --- | --- | --- | --- |
| OC[C@H](c1ccccc1)[C@H]1CCCCN1 (relative stereo) | 6.39 |  | 31 | 5.82 | > 25 |  |  |  |  |  |
| Clc1ccccc1[C@H]1CCCN2CCCC[C@H]12 (relative stereo) | 6.32 | 58 |  | 5.90 | 3.8 | 5.7 | 5.56 | 5.74 | 0.67 |  |
| CC[C@@H]1CCN2CCCC[C@@H]2[C@H]1c1ccccc1 | 7.56 |  | 80 |  | 87 | 15 | 6.39 | 5.62 | 5.8 |  |
| O=C1CCN2CCCC[C@@H]2[C@H]1c1ccc(Cl)c(Cl)c1 (relative stereo) | 7.85 |  | 54 |  | 710 | 20 | 6.55 |  | 36 |  |
| COC(=O)[C@H](c1ccccc1)[C@H]1CCCCN1 [DEXMETHYLPHENIDATE HYDROCHLORIDE] |  |  | 14 |  |  |  | 6.57 |  |  |  |
| O=C1CC[C@H](c2ccccc2)[C@H]2CCCCN12 |  | 11 |  | 5.07 | 0.54 | > 0.76 |  | 5.45 | < 0.7 |  |
| O=C1CCN2CCCC[C@@H]2[C@H]1c1ccccc1 (relative stereo) | 6.04 | 52 | 5 | 4.91 | > 11 | 4.4 | 5.39 |  | > 2.5 |  |
| Clc1ccc([C@@H]2CCCN3CCCC[C@H]23)cc1Cl (relative stereo) | 7.46 |  |  | 7.06 | 3 | 4.6 | 6.80 | 6.99 | 0.64 |  |
| O[C@@H]1CCN2CCCC[C@@H]2[C@H]1c1ccc(Cl)c(Cl)c1 | 7.45 |  |  |  | 57 | 10 | 6.44 | 5.69 | 5.6 |  |
| CC[C@H]1CCN2CCCC[C@@H]2[C@H]1c1ccccc1 | 8.26 |  | 86 |  | 640 | 11 | 7.22 | 5.45 | 58 |  |
| c1ccc(C2CCCNC2)cc1 (stereo not given) | 5.34 |  | 53 | 5.97 | 2.2 | 0.12 | 6.27 |  | 19 |  |
| Clc1ccc([C@H]2CCCN3CCCC[C@H]23)cc1Cl (relative stereo) | 8.47 |  |  | 7.96 | 36 | 8.4 | 7.55 | 6.92 | 4.3 |  |
| O[C@H]1CCN2CCCC[C@@H]2[C@H]1c1ccccc1 | 6.97 |  | 12 | 6.17 | > 93 | 3.3 | 6.45 |  | > 28 |  |
| C[C@@H]1C[C@H](c2ccccc2)[C@H]2CCCCN2C1 | 6.92 |  |  | 6.61 | 2 | 0.64 | 7.12 | 6.61 | 3.2 |  |
| COC[C@H](c1ccccc1)[C@H]1CCCCN1 (relative stereo) | 7.05 |  | 47.8 | 6.55 | 110 |  |  |  |  |  |

From ChEMBL document CHEMBL1143672, “Synthesis and pharmacology of site-specific cocaine abuse treatment agents: restricted rotation analogues of methylphenidate” (J Med Chem, 2007)
